Screening data as filed in PubChem.
In the library only some 2.8% were active in any assay of this set; here they are far more common.
Mcl-1 Bim block = human Bim-Mcl-1 interaction inhibition | Q07820 | hit rate 0.1% among 190,000 | inhibition, % at 10 µM | Bead-based flow cytometry, Bim peptide-Mcl-1 binding; in the data active means inhibition above about 40%;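 further: 0% = no compound tracer wells and 100% = peptide blocker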
Target sequence (Q07820 whole entry, looked up): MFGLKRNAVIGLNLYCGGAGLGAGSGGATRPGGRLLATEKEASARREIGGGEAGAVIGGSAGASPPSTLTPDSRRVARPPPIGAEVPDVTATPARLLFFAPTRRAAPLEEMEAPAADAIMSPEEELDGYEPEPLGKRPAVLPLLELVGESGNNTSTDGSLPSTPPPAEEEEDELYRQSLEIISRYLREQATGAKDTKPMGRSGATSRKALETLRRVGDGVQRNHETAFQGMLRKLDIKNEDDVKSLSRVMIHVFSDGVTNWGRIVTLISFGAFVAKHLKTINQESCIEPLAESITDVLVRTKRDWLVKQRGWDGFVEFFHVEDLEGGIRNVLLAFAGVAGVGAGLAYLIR
Arbovirus inh = blocks arbovirus infection. arbovirus infection cell-based antiviral screen. inhibition, % at 10 µM. hit rate 0.37% among 200,000; in the data active means inhibition above about 30%
m-calpain inh = inhibitors of pig calpain II; AID 1236; hit rate 0.37% among 220,000; inhibition, % at 16 µM; purified calpain II, fluorogenic peptide substrate, 30 min;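 active means inhibition above about 50%, limit read from the data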
Biofilm kill mix = mixtures killing C. albicans biofilm; C. albicans biofilm persisters + clotrimazole, fluorescence viability; primary screen in compound mixtures of four per well; inhibition, % at 7.6 µM; AID 1242; hit rate 0.02% among 120,000;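 active means inhibition above 30.3% in the primary screen of four-compound pools, then above 30% when the compound was retested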;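 further: compounds exposed to preformed 24 h biofilms for 48 h; 0% = untreated biofilm control and 100% = clotrimazole plus chlorhexidine kill blank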
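Test system: C. albicans biofilms. Buffer or medium: RPMI/MOPS medium, pH 7.0. Timing: 48 h compound exposure at 37 °C. Technique: Alamar Blue fluorescence. Evaluation: percent inhibition of biofilm viability.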
Mcl1 Bid PPI = Mcl-1/Bid interaction inhibition; Q07820; TR-FRET Mcl-1/Bid-Dy647 peptide binding, 1536-well; inhibition, % at 21.7 µM; hit rate 0.97% among 220,000; AID 1021;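 active means compounds that cut the binding signal by more than half at the single screening dose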;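 further: His-tagged Mcl-1 with europium anti-His antibody binding Bid BH3 peptide; 0% = Mcl-1 plus peptide wells and 100% = peptide-only wells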
Mcl1-Noxa inh = disrupts binding of human Mcl-1 to Noxa peptide; Q07820; TR-FRET Mcl-1/Noxa peptide binding, 2 h; inhibition, % at 21.7 µM; AID 1022; hit rate 1.5% among 220,000;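 active means compounds that cut the protein-peptide binding signal by more than 50% relative to plate controls in a single-dose test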;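 further: His-tagged Mcl-1 with rhodamine Noxa BH3 peptide and terbium anti-His antibody; 0% = Mcl-1 plus Noxa peptide wells and 100% = peptide-only wells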
* = called active by the depositor; / = no result given.

SMILES | Mcl-1 Bim block | Arbovirus inh | m-calpain inh | Biofilm kill mix | Mcl1 Bid PPI | Mcl1-Noxa inh
CC(C)c1ccc(CNc2ccc([N+](=O)[O-])cn2)cc1 | 0 | -19 | 94* | 5 | -7 | 3
CCN(c1ccc(N=Cc2c(O)n(Cc3ccc(OC)cc3)c(=O)c3ccccc23)cc1)C(C)C | / | 11 | -43 | 16 | -18 | 59*
CCc1ccc(-c2ccc(SCC(=O)Nc3nnc(C)s3)nn2)cc1 | 3 | -1 | 9 | 17 | 5 | 21
Cc1nn(-c2ccccc2)c(C)c1/C=N/n1c(-c2ccc(Cl)cc2)n[nH]c1=S | -6 | -20 | -101 | 8 | 22 | 53*
Cc1c(C(=O)NCc2cccnc2)sc2nc(-c3ccc(F)cc3)cn12 | -6 | -9 | 78* | / | -26 | 3
CN(C)c1ccc(/C=C2\N=C(c3ccc(Cl)c([N+](=O)[O-])c3)NC2=O)cc1 | 0 | -11 | -11 | 2 | 40 | 73*
C/C(=N/NC(=O)CNC(=O)c1cccnc1)c1ccc([N+](=O)[O-])cc1 | 2 | 1 | 26 | 26 | 3 | 73*
Oc1c(Cl)cc(Cl)cc1CNn1cnnc1 | -3 | -2 | -26 | 20 | -45 | 15
COc1cccc(OCC(=O)NNC(=S)Nc2ccc(Cl)cc2Cl)c1 | -3 | 1 | -27 | 23 | -81 | -16
CC(=O)NCCNC(=O)C1CCCCN1S(=O)(=O)c1ccccc1 (stereo not drawn) | -2 | -8 | -21 | 6 | -9 | 3
CCOC(=O)C1CCN(C(=O)Nc2ccc3c(c2)nc(C)n3C)CC1 | -1 | 7 | -12 | / | -6 | /
Nc1ccc(Sc2ccc([N+](=O)[O-])cc2)cc1 | 0 | 0 | -5 | 19 | -34 | 20
CC(C)(C)c1ccc(NC(=S)NCCc2ccccn2)cc1 | / | / | 2 | 13 | 51* | 23
CC(=O)NS(=O)(=O)c1ccc2sc(C)nc2c1 | / | / | 22 | 21 | 20 | 15
Cc1ccc(-c2nc(NC(=O)CSc3cc(C)c4ccccc4n3)ns2)cc1 | -425 | -17 | -14 | 4 | -23 | -212
CCSc1ncc(Cl)c(C(=O)Nc2sc3c(c2C(=O)NCc2cccnc2)CCCC3)n1 | 44* | -6 | 19 | / | 59* | 27
COc1ccc(S(=O)(=O)N2CCN(c3ccccc3OC)CC2)cc1OC | -5 | 49* | 9 | / | 5 | 5
O=C1NCCN1C(=O)N(c1ccccc1)c1ccccc1 | 56* | 12 | -3 | / | -25 | -14
CCCCC(=O)Nc1sc(C(=O)N(CC)CC)c(C)c1C(=O)OC | 13 | -13 | 25 | 15 | -2 | -1
CC(=O)Nc1ccc2ccccc2c1 | -2 | 6 | 14 | / | -12 | 8
O=C1C(=Cc2ccc(Br)o2)C(=O)c2ccccc21 | 2 | -24 | 9 | 14 | 76* | 105*
O=c1c(C=NCCCO)c(-c2ccccc2)[nH]n1-c1nc2ccccc2s1 | -1 | 3 | -32 | 13 | 62* | 33
CC(C)c1ccc(/C=N/NC(=O)c2nnn(-c3nonc3N)c2CSC2=NCCS2)cc1 | 0 | -10 | -12 | 8 | 7 | 8
CN(C)c1ccc(/C=N/NC(=O)c2nnn(-c3nonc3N)c2COc2ccc(F)cc2)cc1 | / | / | -7 | 8 | -40 | 59*
CCOC(=O)C1=C(CP(=O)(c2ccccc2)c2ccccc2)NC(=O)NC1c1ccc(OC)cc1 (stereo not drawn) | 74* | 13 | -27 | 14 | -3 | 4
SMILES | Mcl-1 Bim block | Arbovirus inh | m-calpain inh | Biofilm kill mix | Mcl1 Bid PPI | Mcl1-Noxa inh
CCOC(=O)Cn1c(-c2ccccc2)nc2ccccc2c1=O | 0 | -2 | 16 | / | 0 | 14
COC(=O)c1ccc(C)c(NC(=O)CCNC(=O)c2ccc([N+](=O)[O-])cc2)c1 | 46* | -2 | -12 | 16 | -11 | 15
Cc1cc(C)n2nc3nc(N4CCCCC4)nc(-c4ccco4)c3c2n1 | 1 | 3 | -187 | / | -23 | 66*
CC1=C(C(=O)OCC2CCCO2)C(c2ccc(C)cc2)C2=C(CC(C)(C)CC2=O)N1 (stereo not drawn) | 0 | -2 | -89 | 3 | -12 | 11
CC(C)S(=O)(=O)C1=NSC2=NC(=O)/C(=C\c3ccc(-c4cccc(C(=O)O)c4)o3)C(=N)N21 | 2 | 30* | -27 | 10 | -25 | 31
CCCc1ccc(OCc2nc(-c3ccc(NC(=O)c4cccs4)cc3)no2)cc1 | 6 | -5 | -41 | 9 | -3 | 3
Cn1c(CSc2nc3ccccc3s2)nnc1SCC(=O)NCc1cccnc1 | 1 | 4 | 33 | 13 | 94* | -16
Cc1ccccc1N=C1NC(=O)/C(=C/c2cccn2C)S1 | / | / | -17 | 15 | -33 | 2
NC(=O)CC(NC(=O)c1ccc(Br)cc1)c1ccc(NCCc2ccc(F)cc2)c([N+](=O)[O-])c1 (stereo not drawn) | / | / | 13 | 12 | 18 | 12
Cc1ccc2nc(NC(=O)c3cccc(-c4cc5ccccc5oc4=O)c3)sc2c1 | -1 | -40 | -50 | / | 75* | 32
COC(=O)/C(=C/c1cn(C(C)=O)c2ccccc12)[N+](=O)[O-] | / | / | 7 | 17 | -8 | 61*
O=C(Cn1nnc2ccccc21)Nc1ccc(Cl)cn1 | 0 | 8 | -5 | 6 | -14 | 3
COC(=O)c1cc(=O)n(Cc2ccc(OC)c(OC)c2)c(=Nc2ccc(F)cc2)s1 | -1 | -40 | -32 | / | -9 | 2
O=C(Nc1nnc(SCC(=O)N2CCCCC2)s1)C1CCCCC1 | -5 | 3 | -10 | / | -32 | 5
CC(C)c1ccc(C2=C(O)c3ccccc3C(=O)C2=O)cc1 | 0 | 33* | -12 | 6 | -26 | 42
Cc1cccc(N=C2NC(=O)/C(=C3/C(=O)N(C)c4ccccc43)S2)c1C | -1 | 43* | 10 | / | -11 | 44
Cn1nnnc1SCc1csc(C2C(C#N)=C(N)OC3=C2C(=O)CCC3)c1 (stereo not drawn) | 7 | 1 | -1 | 12 | -24 | -2
COc1ccc(S(=O)(=O)c2ccc(OC)cc2)cc1 | -4 | -1 | -4 | / | -2 | -5
CN(C)c1ccc(NC(=O)/C=C/c2c(Cl)cccc2Cl)cc1 | -8 | -12 | 22 | 21 | 9 | 83*
COc1ccc2cc(C#N)c(SCC(=O)NNC(=O)Cc3ccccc3)nc2c1 | 2 | -15 | -68 | / | -31 | -100
Cc1cc(C2=NNC(=NC3CC3)SC2)c(C)n1-c1c(C)n(C)n(-c2ccccc2)c1=O | -2 | 6 | 6 | -3 | 7 | 52*
Cc1ccc(C(=O)N/N=C/c2ccc(-c3ccccc3[N+](=O)[O-])o2)cn1 | 0 | -5 | 18 | 18 | -30 | 19
O=C(NNC(=O)c1ccccc1Cl)c1ccccc1Cl | / | / | 11 | 10 | 95* | -15
O=C(O)CSc1cc(C(=O)c2ccccc2O)cn2c(=O)c3c4c(sc3nc12)CCCC4 | / | / | 7 | 14 | 51* | 80*
CN1CCN(C(=O)c2ccc(-n3cccn3)nc2)CC1 | -6 | 16 | -22 | 10 | -8 | 13
